# Experimental data of several laboratories.
# Protocols differ between the studies behind these lines.
# Target: Eukaryotic translation initiation factor 2-alpha kinase 3 (EIF2AK3, Homo sapiens, UniProt Q9NZJ5)
# One construct used (Q9NZJ5 30-1116): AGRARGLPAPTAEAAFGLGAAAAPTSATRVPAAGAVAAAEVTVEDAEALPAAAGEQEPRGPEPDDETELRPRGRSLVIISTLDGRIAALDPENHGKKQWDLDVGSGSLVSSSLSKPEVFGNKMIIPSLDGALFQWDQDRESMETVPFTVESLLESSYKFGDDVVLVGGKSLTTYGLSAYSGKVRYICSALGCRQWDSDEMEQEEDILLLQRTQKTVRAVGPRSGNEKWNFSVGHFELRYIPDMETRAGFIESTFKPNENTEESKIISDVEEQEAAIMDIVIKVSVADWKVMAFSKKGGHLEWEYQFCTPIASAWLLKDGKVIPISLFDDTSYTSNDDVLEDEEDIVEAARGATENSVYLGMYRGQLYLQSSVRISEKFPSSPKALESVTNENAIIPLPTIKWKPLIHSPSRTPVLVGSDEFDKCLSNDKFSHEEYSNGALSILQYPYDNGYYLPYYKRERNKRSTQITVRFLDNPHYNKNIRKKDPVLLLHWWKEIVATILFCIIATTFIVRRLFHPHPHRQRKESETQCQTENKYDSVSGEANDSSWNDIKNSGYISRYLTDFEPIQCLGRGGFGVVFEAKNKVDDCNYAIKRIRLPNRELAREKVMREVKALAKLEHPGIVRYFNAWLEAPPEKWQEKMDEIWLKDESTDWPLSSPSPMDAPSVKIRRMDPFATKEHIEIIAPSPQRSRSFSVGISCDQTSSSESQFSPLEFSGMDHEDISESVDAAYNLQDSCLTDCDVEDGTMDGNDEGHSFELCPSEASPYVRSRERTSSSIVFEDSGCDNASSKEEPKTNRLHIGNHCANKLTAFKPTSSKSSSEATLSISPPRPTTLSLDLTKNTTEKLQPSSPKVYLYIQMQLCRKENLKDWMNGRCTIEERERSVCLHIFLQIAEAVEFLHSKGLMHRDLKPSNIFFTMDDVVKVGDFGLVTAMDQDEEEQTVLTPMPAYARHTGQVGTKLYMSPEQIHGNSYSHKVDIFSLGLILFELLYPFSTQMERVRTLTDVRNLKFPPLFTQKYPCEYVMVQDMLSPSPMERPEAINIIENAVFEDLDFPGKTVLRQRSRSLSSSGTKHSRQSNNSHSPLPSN
Compound,test,setting,measurement,value
CC(C)(C)c1nc(-c2cccc(NS(=O)(=O)c3c(F)cccc3F)c2F)c(-c2ccnc(N)n2)s1,"enzyme activity, inhibitor, radiometric",1 µM,remaining activity,4%
Cc1cnc(NC2CCOCC2)nc1-n1cnc(C(=O)NC(CN)c2cc(F)cc(Cl)c2)c1 (stereo not drawn),"enzyme activity, inhibitor, radiometric",1 µM,remaining activity,101%
CC/C(=N\NC(=O)NCc1cccc(O)c1)c1ccc(O)c(C)c1O,"enzyme activity, inhibitor",0.1 µM,inhibition,4.2%
Cc1ccc(C(=O)NCc2ccsc2)cc1C#Cc1cn(C(C)C)c2ncnc(N)c12,"enzyme activity, inhibitor",1 µM,activity vs control,82%
CCN(CC)c1ccc(C2=NNC(=O)CC2C)cc1[N+](=O)[O-] (stereo not drawn),"enzyme activity, inhibitor",10 µM,remaining activity,110%
FC(F)(F)Oc1cccc(-c2cnc3ccc(-c4ccncc4)nn23)c1,"enzyme activity, inhibitor, radiometric",1 µM,activity vs control,74%
COc1cccc2c(NCc3ccccc3)nc(-n3c(N)nc4ccccc43)nc12,"target engagement in cells, inhibitor, chemoproteomics",20 mM,inhibition,-7.4%
COc1cc(/C=C/C(=O)CC(=O)/C=C/c2ccc(O)c(OC)c2)ccc1O,"enzyme activity, inhibitor",1 µM,activity vs control,95%
Cc1ccc(NC(=O)c2ccc(C)c(C(F)(F)F)c2)cc1C#Cc1nn(C2CCC(O)CC2)c2ncnc(N)c12 (stereo not drawn),cell-free assay,10 µM,remaining signal,39%
CN1CC(Oc2cnc(C#N)cc2-c2ccn3nc(NC(=O)C4CC4)cc3c2)C1,"enzyme activity, inhibitor",1 µM,inhibition,0%
CC(C)(C)c1nc2c(s1)c1nc(N)ncc1c1ccc(NS(=O)(=O)c3c(F)cccc3F)c(F)c12,"enzyme activity, inhibitor, radiometric",1 µM,remaining activity,47%
Cc1cc(NC(=O)c2cccc3cc(-c4cccc5[nH]nc(N)c45)ccc23)ccc1F,"enzyme activity, inhibitor",0.1 µM,activity vs control,94%
COc1cc(Nc2cnc(C#N)c(O[C@H](C)CN(C)C)n2)ncc1-c1cnn(C)c1,"enzyme activity, inhibitor, radiometric",1 µM,remaining activity,101%
CCCCNc1ncc2c(-c3ccc(F)cc3)nn(C[C@H]3CC[C@H](N)CC3)c2n1,"target engagement in cells, inhibitor, chemoproteomics",20 mM,inhibition,17%
CNC(=O)c1cc2c(Oc3ccc(NC(=O)C4(C(=O)Nc5ccc(F)cc5)CC4)cc3)ccnc2cc1OC,"enzyme activity, inhibitor, radiometric",1 µM,inhibition,73%
